# In ChEMBL document CHEMBL3734694, “Design, synthesis, and anticancer evaluation of long-chain alkoxylated mono-carbonyl analogues of curcumin” (Eur J Med Chem, 2015):
# Activity calls are given as the source filed them. The rule behind the calls is not given here.
# Assays:
# [1] = Cytotoxicity against human MGC803 cells assessed as inhibition of cell proliferation incubated for 72 hrs by MTS assay; type: functional, cell-based; conditions: MGC-803, 72 h
# How it was run: (§1)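 Cells in RPMI-1640 with 10% heat-inactivated FBS at 37°C, 5% CO2. Seeded at 4000 cells/well in triplicate and attached overnight. Exposed to various concentrations for 72 h. MTS added for a further 4 h; absorbance at 490 nm. IC50 = concentration for 50% growth inhibition, as mean ± SEM of three independent tests.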
# [2] = Cytotoxicity against human SGC7901 cells assessed as inhibition of cell proliferation incubated for 72 hrs by MTS assay; type: functional, cell-based; conditions: SGC-7901, 72 h; how it was run: as §1
# [3] = Cytotoxicity against human SW620 cells assessed as inhibition of cell proliferation incubated for 72 hrs by MTS assay; type: functional, cell-based; conditions: SW-620, 72 h; how it was run: as §1
# CT26 [4] = assay: Cytotoxicity against mouse CT26 cells assessed as inhibition of cell proliferation incubated for 72 hrs by MTS assay; type: functional, cell-based; conditions: CT26, 72 h; how it was run: as §1
# [5] = Cytotoxicity against human GES-1 cells assessed as inhibition of cell proliferation incubated for 72 hrs by MTS assay; type: functional, cell-based; conditions: GES1, 72 h; how it was run: as §1
# [6] = Cytotoxicity against human MGC803 cells assessed as inhibition of cell proliferation at 10 uM incubated for 72 hrs by MTS assay; type: functional; conditions: MGC-803, 72 h
# How it was run: (§2)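 Single-concentration MTS screen at 10 μM. Cells in RPMI-1640 with 10% FBS, seeded at 4000 cells/well in triplicate, attached overnight, then exposed for 72 h at 37°C, 5% CO2. MTS for 4 h; absorbance 490 nm. Reported as % inhibition.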
# [7] = Cytotoxicity against human SGC7901 cells assessed as inhibition of cell proliferation at 10 uM incubated for 72 hrs by MTS assay; type: functional; conditions: SGC-7901, 72 h; how it was run: as §2
# [8] = Cytotoxicity against human SW620 cells assessed as inhibition of cell proliferation at 10 uM incubated for 72 hrs by MTS assay; type: functional; conditions: SW-620, 72 h; how it was run: as §2
# CT26 [9] = assay: Cytotoxicity against mouse CT26 cells at 10 uM assessed as inhibition of cell proliferation incubated for 72 hrs by MTS assay; type: functional; conditions: CT26, 72 h; how it was run: as §2
# [10] = Solubility of compound in water
# SGC-7901 [11] = assay: Induction of apoptosis in human SGC7901 cells assessed as necrotic cells and late apoptotic cells incubated for 30 hrs by PI and Annexin V-FITC-based flow cytometric analysis; type: functional, cell-based
# How it was run: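 SGC7901 cells grown to 80% confluency in 6-well plates, then treated 30 h with 2.5, 5 or 10 μM. DMSO negative control. Cells washed in ice-cold PBS and stained with FITC-Annexin V and PI in binding buffer. Read by flow cytometry: UR = necrotic/late apoptotic, LR = early apoptotic. Three separate experiments.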
# SGC-7901 [12] = assay: Induction of apoptosis in human SGC7901 cells assessed as increase in cleaved PARP incubated for 24 hrs by immunoblotting; type: functional, cell-based
# How it was run: (§3)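 SGC7901 cells treated 24 h at 2.5, 5 or 10 μM. Lysed on ice for 30 min; 60 µg protein run on 10% SDS-PAGE and transferred to PVDF. Blocked in 5% milk. Primary antibodies (cleaved PARP, pro-caspase-3, Bcl-2) overnight at 4°C, HRP secondary 1:300 for 1 h at room temperature. ECL detection. Three experiments.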
# SGC-7901 [13] = assay: Induction of apoptosis in human SGC7901 cells assessed as decrease in procaspase-3 fragments at 2.5 to 10 uM incubated for 24 hrs by immunoblotting; type: functional, cell-based; how it was run: as §3
# SGC-7901 [14] = assay: Induction of apoptosis in human SGC7901 cells assessed as decrease in BCL2 expression at 2.5 to 10 uM incubated for 24 hrs by immunoblotting; type: functional, cell-based; how it was run: as §3
solubility [10] [µg/mL],SMILES,IC50 [1] [µM],IC50 [2] [µM],IC50 [3] [µM],IC50 (CT26 [4]) [µM],IC50 [5] [µM],inhibition at 10 µM [6] [%],inhibition at 10 µM [7] [%],inhibition at 10 µM [8] [%],inhibition at 10 µM (CT26 [9]) [%],Activity (SGC-7901 [11]),Activity (SGC-7901 [12]),Activity (SGC-7901 [13]),Activity (SGC-7901 [14])
3.63,COc1cc(/C=C2\CC/C(=C\c3ccc(OCCCn4ccnc4)c(OC)c3)C2=O)ccc1OCCCn1ccnc1,2.46,0.89,0.95,0.36,7.09,16.3,76.8,93.5,101,,,,
,COc1cc(/C=C2\CCC/C(=C\c3ccc(OCCCN4CCOCC4)c(OC)c3)C2=O)ccc1OCCCBr,10.2,11,5.64,10.5,10,51.2,61.9,72.7,65.2,,,,
,CCN(CC)CCCOc1ccc(/C=C2\CCC/C(=C\c3ccc(OCCCBr)c(OC)c3)C2=O)cc1OC,15.5,11.9,4.65,12.8,14.1,87,86.4,85.3,92.3,,,,
,COc1ccccc1/C=C/C(=O)/C=C/c1ccc(OCCCBr)c(OC)c1,6.69,2.84,3.53,6.39,4.11,80.1,74.8,81.5,77.2,,,,
,COc1cc(/C=C2\CC/C(=C\c3ccc(OCCCN4CCOCC4)c(OC)c3)C2=O)ccc1OCCCN1CCOCC1,2.28,1,1.49,0.39,> 30,83.9,86.1,86,92.5,,,,
,COc1cc(/C=C2\CCC/C(=C\c3ccc(OCCCn4ccnc4)c(OC)c3)C2=O)ccc1OCCCn1ccnc1,2.21,3.38,2.79,3.59,2.87,88.5,85,82.4,90.9,,,,
114,COc1cc(/C=C/C(=O)/C=C/c2cccc(OC)c2OC)ccc1OCCCN1CCOCC1,2.49,1.84,1.02,2.38,2.77,77.6,73.7,82.1,88.9,inactive,inactive,Active,
,COc1cc(/C=C2\CCC/C(=C\c3ccc(OCCCN4CCCCC4)c(OC)c3)C2=O)ccc1OCCCN1CCCCC1,2.92,2.32,2.49,2.42,6.35,76.9,82.8,86.9,93.2,,,,
,COc1cc(/C=C2\CCC/C(=C\c3ccc(OCCCN4CCN(C)CC4)c(OC)c3)C2=O)ccc1OCCCN1CCN(C)CC1,1.94,1.88,1.04,2.01,3.27,77.5,84.8,86.7,109,,,,
,COc1cc(/C=C/C(=O)/C=C/c2c(C)cc(C)cc2C)ccc1OCCCN1CCOCC1,8.46,7.67,3.38,7.01,8.06,80.7,78.1,83.6,89.6,,,,
,COc1ccc(/C=C2\CCC/C(=C\c3ccc(OCCCN4CCOCC4)c(OC)c3)C2=O)cc1OC,8.61,2.87,3.81,2.99,8.17,89.8,86.4,83.6,86.5,,,,
,COc1cc(/C=C/C(=O)CC(=O)/C=C/c2ccc(O)c(OC)c2)ccc1O [CURCUMIN],31.4,24.4,12.5,7.7,27.9,,,,,,,,
,COc1cc(/C=C2\CCC/C(=C\c3ccc(OCCBr)c(OC)c3)C2=O)ccc1OCCBr,7.72,6.26,6.26,9.85,3.56,58.4,69.2,66.3,77.3,,,,
,COc1cc(/C=C/C(=O)/C=C/c2ccc(C(C)(C)C)cc2)ccc1OCCCN1CCOCC1,2.45,2.77,1.62,3.26,3.03,84.2,76.2,84.8,90.7,,,,
21.6,CCN(CC)CCCOc1ccc(/C=C2\CCC/C(=C\c3ccc(OCCCN(CC)CC)c(OC)c3)C2=O)cc1OC,1.72,1.7,0.99,2.06,3.45,80.4,78,82.6,91.9,Dose-dependent effect,Dose-dependent effect,Active,Active
,COc1cc(/C=C2\CCC/C(=C\c3ccc(OCCCN4CCOCC4)c(OC)c3)C2=O)ccc1OCCCN1CCOCC1,2.06,4.96,1.98,2.69,3.02,78.1,81.8,85.7,93.3,,,,
,COc1ccccc1/C=C/C(=O)/C=C/c1ccc(OCCBr)c(OC)c1,5.52,4.52,4.43,4.51,4.04,76.2,78.7,83.7,70.5,,,,
,COc1ccc(/C=C/C(=O)/C=C/c2ccc(OCCCN3CCOCC3)c(OC)c2)cc1OC,7.14,5.99,2.8,3.13,7.81,53.8,66.1,84.8,79.7,,,,
,COc1cc(/C=C2\CC/C(=C\c3ccc(OCCCN4CCCCC4)c(OC)c3)C2=O)ccc1OCCCBr,7.31,5.08,4.47,3.86,7.03,91.4,89,84.5,90.2,,,,
4.11,COc1cc(/C=C2\CC/C(=C\c3ccc(OCCCN4CCCCC4)c(OC)c3)C2=O)ccc1OCCCN1CCCCC1,0.68,0.44,0.39,0.18,0.67,86.6,84.2,83.8,91.9,,,,
